# High-throughput results: PubChem BioAssay, several laboratories
# Hits are enriched below; roughly 1.2% of the tested compounds scored in any of these assays.
# FN deposit inh = fibronectin deposition inhibition | AH1F fibroblasts, Alexa488-fibronectin deposition fluorescence, overnight | inhibition, % at 12.6 µM | 350,000 tested, 0.086% active;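 active = mean inhibition across replicates of 30% or more, regardless of how many single replicates reach that level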;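 also: positive control wells lacked labelled fibronectin entirely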
#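 test system = AH1F fibroblasts assembling fluorescent fibronectin matrix | quantity = 10000 AH1F cells per well | buffer or medium = DMEM plus 2% serum, read in PBS | doses = single dose, pinned | incubation = 1 h cell attachment, overnight exposure to compound and label | detection = fluorescence at 485 nm excitation, 525 nm emission | read-out basis = inhibition from reduced deposited-fibronectin fluorescence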
# CaV13 FRET inh = Primary screen for inhibitors of IQ motif and Ca2+-dependent inactivation inhibitor domain binding in CACNA1D, Förster resonance energy transfer in living cells, …; AID 743397; HEK cells, CFP/YFP FRET ICDI-IQ, plate reader, 10 min; percent FRET-ratio fall versus neutral wells; inhibition, % at 12.3 µM; 340,000 tested, 0.098% active;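 active = mean replicate inhibition of at least 30% and at least 1% of replicates passing that level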;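 also: 0% = median of the neutral control wells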
# SR-BI HDL uptake = inhibitors of mouse SR-BI mediated HDL lipid uptake; ldlA[mSR-BI] CHO cells, DiI-HDL uptake fluorescence, 3 h; inhibition, % at 12.5 µM; 320,000 tested, 0.96% active; AID 488896;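 active = mean replicate inhibition of at least 70% and a set share of replicates each scoring 70 or more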;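 also: 0% = median of neutral control wells and 100% = median of positive control wells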
# Target sequence (Q61009 whole entry, looked up): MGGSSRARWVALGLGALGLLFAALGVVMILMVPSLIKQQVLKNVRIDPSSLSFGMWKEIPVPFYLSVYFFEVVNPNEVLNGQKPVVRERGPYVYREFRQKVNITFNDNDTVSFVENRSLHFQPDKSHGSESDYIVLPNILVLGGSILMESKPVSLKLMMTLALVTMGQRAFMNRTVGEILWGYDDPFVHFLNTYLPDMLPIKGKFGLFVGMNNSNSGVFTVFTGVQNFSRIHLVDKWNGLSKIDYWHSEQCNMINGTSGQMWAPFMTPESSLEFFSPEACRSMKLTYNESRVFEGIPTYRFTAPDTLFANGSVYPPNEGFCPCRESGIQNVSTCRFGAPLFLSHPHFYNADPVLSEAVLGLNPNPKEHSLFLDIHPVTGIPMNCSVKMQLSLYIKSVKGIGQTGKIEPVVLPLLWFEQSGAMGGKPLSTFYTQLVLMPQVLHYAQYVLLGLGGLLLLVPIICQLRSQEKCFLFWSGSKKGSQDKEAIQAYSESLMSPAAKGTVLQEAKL
# Efflux pump mplx = blocks antifungal efflux pumps in multiplex yeast assay; 330,000 tested, 0.44% active; inhibition, % at 10 µM; S. cerevisiae Candida pump triplex, Nile Red efflux;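 active = plate passing quality check with inhibition over a set limit, or well fluorescence over plate mean plus 4 SD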;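 also: Nile Red retained in pooled yeast measured as flow cytometry median fluorescence; 0% = buffer negative control and 100% = Enniatin B positive control; higher means more Nile Red kept so more efflux inhibition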
# SR-BI DiI-HDL act = activators of SR-BI mediated HDL lipid uptake. CHO ldlA[mSR-BI] cells, DiI-HDL uptake fluorescence, 3 h; 100 = double the neutral-control signal. AID 504775. activation, % at 12.5 µM. 320,000 tested, 0.096% active;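 active = mean replicate activation of at least 60% and every replicate at or above 60%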;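 also: 0% = median plate neutral-control signal and 100% = twice that signal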
#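 Assay system: LDL receptor-deficient CHO ldlA cells overexpressing murine SR-BI / Medium: BSA-supplemented, HEPES-buffered Ham's F12, pH 7.4 / Probe or stimulus: DiI-labelled HDL at 10 µg/mL final / Timing: compound with DiI-HDL co-incubation, 3 h at 37 °C / Technique: bottom-read cell fluorescence after medium removal, ex 550/em 595 nm / Measure: HDL uptake via cellular fluorescence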
# Active calls of the source: *; ? = inconclusive; / = no result shown; + = active, no number.
SMILES,FN deposit inh,CaV13 FRET inh,SR-BI HDL uptake,Efflux pump mplx,SR-BI DiI-HDL act
CCOc1nc(Nc2ccc(F)cc2)nc(N2CCN(c3ccc(OC)cc3)CC2)n1,/,-6.2,54.7,0.0,-54.7
CC(C)(C)[S@](=O)N1Cc2cc(C(=O)N3CCCCC3)nc(-c3cccc(C4=CCCC4)c3)c2[C@@H]1CCO,-4.5,/,/,/,/
Cc1ccccc1-c1cccc([C@@H]2C[C@H]3[C@H](CON3C)CN2Cc2ccccc2)c1,+,-4.1,/,/,/
CCOC(=O)c1cc(-c2ccc(C#N)cc2)nc2c1c(C)nn2CCC#N,/,-1.0,62.7,0.3,-62.7
O=C(N/N=C/c1cccc(O)c1)c1cc(-c2ccccc2)nc2ccccc12,6.2,-3.4,56.6,0.0,-56.6
CO[C@H]1CN(C)C(=O)c2cc(NC(=O)C3CC3)ccc2OC[C@@H](C)N(C(=O)c2cccnc2)C[C@@H]1C,14.2,/,/,/,/
COc1ccc(NC(=O)C(Sc2nnc3ccccn23)c2ccccc2)cc1Cl (configuration not stated),1.4,-3.4,-82.4,0.0,82.4*
COc1ccc(-c2nn(-c3ccccc3)cc2/C=N/NS(=O)(=O)c2ccccc2)cc1,/,/,64.5,0.0,-64.5
CCOc1cc(CNC(C)C)c(Cl)cc1OCC(=O)NCCc1ccccc1,/,/,77.5*,0.4,-77.5
CN(C)C(=O)c1ccc(-c2ccccc2[C@@H]2[C@H](C#N)N(C(=O)C3CCCC3)[C@H]2CO)cc1,4.1,/,/,/,/
O=C(Nc1ccccc1)Nc1cc(OCC(F)(F)F)cc(OCC(F)(F)F)c1,5.0,-0.9,92.4*,/,-92.4
CN1CCN(C(=O)C[C@@H]2CC[C@H](NC(=O)Cc3ccccn3)[C@@H](CO)O2)CC1,-2.0,/,/,/,/
CN(C)S(=O)(=O)c1ccc(-c2csc(N/N=C/c3ccc(O)cc3)n2)cc1,0.0,-1.9,87.2*,0.0,-87.2
CC(Nc1ccc(Cl)cc1)c1cc(Cl)ccc1O (configuration not stated),/,0.1,-373.1,0.0,373.1*
C[C@H](CO)N1C[C@H](C)[C@@H](CN(C)Cc2ccc(-c3ccccc3)cc2)Oc2c(NS(=O)(=O)c3ccc(Cl)cc3)cccc2C1=O,-3.2,/,/,/,/
C[C@H](C(=O)N(C)C[C@H]1OCc2ccccc2-c2ccccc2C(=O)N([C@H](C)CO)C[C@@H]1C)c1ccccc1,-13.7,/,/,/,/
COc1cc(OC)c(-c2c3cc(O)c(=O)cc-3oc3cc(O)c(O)cc23)cc1OC,-4.5,-4.5,16.1,0.2,-16.1
Cc1ccccc1NC(=O)COC(=O)CC1CCCC1,-10.2,-5.2,2.7,/,-2.7
C[C@@H]1CN([C@@H](C)CO)C(=O)c2ccccc2-c2ccccc2CO[C@H]1CN(C)CC1CC1,3.5,/,/,/,/
Cc1noc(C)c1NC(=O)N(C)C[C@@H]1OCCCC[C@@H](C)Oc2ccc(NC(=O)NC3CCCCC3)cc2C(=O)N([C@H](C)CO)C[C@@H]1C,-13.7,/,/,/,/
O=C(N/N=C/c1ccc([N+](=O)[O-])o1)c1cn(-c2ccccc2)nc1-c1ccccc1,-1.9,10.6,83.7*,0.2,-83.7
Cc1ccc(S(=O)(=O)N(C)C[C@@H]2Oc3ccc(NC(=O)Nc4ccc(C(F)(F)F)cc4)cc3CC(=O)N([C@H](C)CO)C[C@H]2C)cc1,-13.9,/,/,/,/
Cc1nc(N2CCC(C)CC2)c2c(C)c(C(=O)Nc3cccc(C(F)(F)F)c3)sc2n1,-15.3,-5.0,87.0*,0.3,-87.0
O=C(Nc1ccc(Cl)cc1)Nc1ccc(N2CCCC2)c(S(=O)(=O)Nc2ccccc2Cl)c1,-2.3,-5.0,101.8*,0.4,-101.7
C[C@@H]1C(=O)N[C@@H](c2ccc3c(c2)OCO3)CC=CC[C@H](C)Oc2ccccc2C(=O)N1C (mixture of isomers),-4.5,/,/,/,/
SMILES,FN deposit inh,CaV13 FRET inh,SR-BI HDL uptake,Efflux pump mplx,SR-BI DiI-HDL act
CCC1(CC)NC(=O)N(CC(=O)OC(C)C(=O)Nc2cc([N+](=O)[O-])ccc2OC)C1=O (configuration not stated),4.3,-5.6,74.4*,0.2,-74.4
NC(=S)N/N=C1/CCSc2ccc3ccccc3c21,-9.7,-4.8,78.7*,-0.1,-78.7
CCCCN(C(=O)CSc1nnc2ccccn12)c1c(N)n(Cc2ccccc2)c(=O)[nH]c1=O,/,-3.1,-9.1,-0.1,9.1
Cc1cccc(Nc2nnc(-c3ccc(N4CCOCC4)c([N+](=O)[O-])c3)c3ccccc23)c1,7.1,-1.0,72.5*,0.0,-72.5
CCCCCCCOC(=O)C[N+](C)(C)CCOC1CC2CCC1(C)C2(C)C (configuration not stated),-3.7,-4.7,-68.8,/,68.8*
Cc1cc(NC(=O)c2sccc2C)n(-c2nc3ccccc3[nH]2)n1,4.4,-6.1,78.2*,0.1,-78.2
O=C(CCCn1c(=O)c2cccn2c2cccnc21)NCCc1ccc(Cl)cc1,-2.7,-2.1,78.8*,0.3,-78.9
C[C@@H]1CN([C@@H](C)CO)C(=O)Cc2cc(NC(=O)C3CCCCC3)ccc2O[C@H]1CN(C)Cc1ccc(C(=O)Nc2ccccc2N)cc1,3.0,/,/,/,/
O=C(O)C[C@@H]1C=C[C@H](NC(=O)c2ccccc2F)[C@H](CO)O1,10.1,/,/,/,/
COc1ccc2oc(/C=C/N(C)C)c(C(=O)c3ccc(Cl)cc3)c2c1,/,-7.2,77.7*,-0.1,-77.7
O=C(O)COc1ccc(/C=N/NC(=O)c2cn(-c3ccccc3)nc2-c2ccccc2)cc1,1.3,-2.8,-7.6,-0.1,7.6
C[C@H](CO)N1C[C@H](C)[C@H](CN(C)Cc2ccc(Cl)c(Cl)c2)Oc2ccc(NS(=O)(=O)c3ccccc3)cc2C1=O,0.0,/,/,/,/
O=C(C[C@@H]1CC[C@@H]2[C@H](COC[C@@H](O)CN2C(=O)Nc2ccc(Cl)cc2)O1)NCCc1ccncc1,-16.7,/,/,/,/
COc1ccc(C)cc1S(=O)(=O)NCCN1CCOCC1,4.4,-4.0,74.2*,0.0,-74.1
Cc1nn(-c2ccccc2)c(N2CCCC2)c1/C=N/NC(=O)c1cccc(S(=O)(=O)Nc2ccc(Cl)cc2)c1,0.7,-4.8,77.0*,-0.6,-77.0
COc1ccc(NC(=O)/C=C/c2cc(Br)ccc2OC)cc1,/,/,74.2*,0.1,-74.2
COc1ccc(Br)cc1/C=C/C(=O)Nc1c(C)cccc1C,6.6,-3.6,61.5,-0.1,-61.5
CSc1sc(C(=O)NN)c2c1C1(CCC2)SCCS1,9.0,-19.8,107.3*,-0.1,-107.3
CC(=O)Nc1sc2c(c1C(N)=O)CCC2,/,/,-7.0,0.0,7.0
COC(=O)/C(=C(O)\C=C\c1ccccc1[N+](=O)[O-])c1nc2ccccc2[nH]1,1.4,-4.6,88.8*,0.1,-88.8
COc1ccc(-c2nn(-c3ccccc3)cc2/C=N/NC(=O)c2cccc(S(=O)(=O)Nc3ccccc3Cl)c2)cc1,-9.1,-2.3,80.2*,0.0,-80.2
COC(=O)c1ccc(/C=C/c2c(-c3ccsc3)sc3ccccc23)cc1,-2.4,-5.2,79.1*,-0.1,-79.1
Nc1nc(-c2ccc3c(c2)OCCO3)cs1,/,/,11.2,-0.2,-11.2
O=C(N/N=C\c1cn[nH]c1-c1ccccc1)c1ccc([N+](=O)[O-])cc1,1.2,-18.9,9.3,0.2,-9.3
COc1cc(C(=O)Nc2ccc(Nc3ccccc3)cc2)cc(OC)c1OC,-23.1,?,79.4*,0.0,-79.4
